Source: the EternaBench riboswitch data

Test system: MS2 coat protein
Assay: apparent Kd, MS2 coat protein; higher = weaker binding; RNA-MaP array; FMN 200 µM where present
Procedure, shortened: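 Each design was made on Illumina sequencing-chip clusters by stalled E. coli RNA polymerase and titrated with SNAP-549-labelled MS2 coat protein from 0.7 or 1.5 nM, doubling to 3 µM, in the absence and then the presence of constant ligand. The buffer was 100 mM Tris-HCl pH 7.5, 80 mM KCl, 4 mM MgCl2, BSA, DTT, yeast tRNA and Tween-20. The apparent Kd is the median of filtered per-cluster fits of binding curves, with green signal normalised to red-channel RNA signal and control-cluster median Fmax.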

[1] = designed as: OFF switch for flavin mononucleotide, no ligand
[2] = ligand present: flavin mononucleotide, designed as: OFF switch for flavin mononucleotide
[3] = designed as: ON switch for flavin mononucleotide, no ligand
[4] = ligand present: flavin mononucleotide, designed as: ON switch for flavin mononucleotide

Row | Sequence | apparent Kd [1] [nM] | apparent Kd [2] [nM] | apparent Kd [3] [nM] | apparent Kd [4] [nM]
1 | AGCGGCGCGGGCCACCGCAGAACCAGAAGGACAUGAGGAUCACCCAUGUAGCAGAACAGGGCGGUGUAGGAUAUGGCAGGCUCG | 29.4 | 52.3 | – | –
2 | AUAAUUUUAUAUAUCUUAUUUAUCAGAAGGCAUAACAUGAGGAUCACCCAUGUAUAUUAUAGUUAUGAGGAUAUGAUUUAGUUA | 8.04 | 8.85 | – | –
3 | AAUUCACAUGAGGAUCACCCAUGUCAGGAUAUGGUUUCACGUGUUUCGGUGCUUGAGGCCAGAAGGGACAGCUA | 67 | 98.6 | – | –
4 | AGAGAAUACUCAGGAUAUCUUAAUAGAAAGAGUAGAGAAGGGAGACAUGAGGAUCACCCAUGUGAAGUCUUGAGACUACAUGGU | 367 | 470 | – | –
5 | UGUCGGAGCAGAGGAUAUUACAUGAGGAUCACCCAUGUAUGAACCAAUAGCUGGAAACAGCAAUGUAAGAAGGCUGCUCCGAAA | 12.3 | 176 | – | –
6 | UGUCUGAUCUAAUAACAUGAGGAUCACCCAUGUGUUCACAACUAGGAUAUCGAUUGUUAAGACGUCGAGAAGGAGUAUACAUUA | 39 | 53.5 | – | –
7 | GCACAUGAUACAGGAUAUGUUUUGGAUUUUAUAUGCAGUUAUUUUAUUUUGACAGAAGGGUAUACAUGAGGAUCACCCAUGUGC | 76.3 | 48.1 | – | –
8 | AAUUAACAUGAGGAUCACCCAUGUCGUAUUAUGGGAGGAUAUACGUGGACCGUAGUCCGCGUAGAAGGCCUAAUUA | – | – | 36.6 | 18
9 | GUGGUCAGACAUGAGGAUCACCCAUGUGGAAUAAAUAAGGUUUAGGAUAUGGAAUAUAGGAUAUACCAGAAGGGAGGGUUGGUG | – | – | 142 | 146
10 | AUGUGACGGUGCGCAUGUGGACGGAGAAGGCAGACAUGAGGAUCACCCAUGUGAGCCUGCUAUUCUGAGGAUAUCCGUUCGCAC | 31.7 | 158 | – | –
11 | AGCUAGUCAGGAUAUGCAUACAUGUCAAAAGACGUGAAGGGACAUGAGGAUCACCCAUGUAGAAGGGACUAGCA | 40.4 | 67.9 | – | –
12 | GUCAGCUCGUGAGGAUAUACAACACUGCUUCGGGAGUGUAUUAAGAUCACAUGAGGAUCACCCAUGUAGAAGGCACGAGCUGAU | 15 | 254 | – | –
13 | UCGGCGCGAGGAUAUGCGGUUGCUCCCUAGGGUCGGAGCGUACAUGAGGAUCACCCAUGUAGAAGGCGCGCCGC | 16.2 | 16.3 | – | –
14 | AACCUAUUACAGAAGGCCAGCUACAUGAGGAUCACCCAUGUCGAGUCAUGGAGGAUAUGUAGUAAUCUGCACGCGUGCGGGCAC | – | – | 49.8 | 6.65
15 | GCGUUCUUGUAGAAGGUACCUUCAACAUAUUAUAAACGCUAGACACAUGAGGAUCACCCAUGUUGUAAGGAUAUACAUGAACGC | – | – | 16.7 | 13.5
16 | GUCGGAAACGACAAUGAUAGGACUGAGGAUAUACAUAAAUAAUCCUCUACAUGAGGAUCACCCAUGUAGAAGGCAGUCCUAUCU | 19 | 24.6 | – | –
17 | CAAUUUAUAACAGGAUAUACAAUACAAUGAUUAGUAGAAGGGUUUAAUACAUGAGGAUCACCCAUGUCAUGUGUCAUAAUAACC | 34.3 | 24.9 | – | –
18 | GCAGACGUAGUGAGGAUAUGCUCUACCUCGGUAGAGCAGAAGGCACAUGAGGAUCACCCAUGUGAUUUCUCUGC | 37.2 | 421 | – | –
19 | GGGUGAGCUCAAGGAUAUCCAAAUCGGUUACAUGAGGAUCACCCAUGUCCGGGCGAAUAAAGGCCGGAGAAGGUGAGGGCCCUC | – | – | 67.5 | 180
20 | GAUCGUAUCCUAGGAUAUUCAUAAAACAUGAGGAUCACCCAUGUUAACUUGGGAGAAGGAGGAUACGAUCAACAGCGAAAGCUG | – | – | 7.35 | 5.09
21 | UUUGACGUCGUAGGAUAUGUAGGAUAUUCCUACAUGAGGAUCACCCAUGUUGACAUGGAAGAAGGACAGAAGGACGAUGUCCAU | – | – | 304 | 5.56

Row | Sequence | apparent Kd [1] [nM] | apparent Kd [2] [nM] | apparent Kd [3] [nM] | apparent Kd [4] [nM]
22 | GGUACUCAAAGAGUACUGAGUCGAACAUGAGGAUCACCCAUGUAGGAUAUGCGAGUUUUGAAUUUGCAGAAGGACAUUUGCAGC | 9.34 | 10.8 | – | –
23 | CACGGCAUCGGAGGAUAUACAUGAGGAUCACCCAUGUGGGUUGUACGCCGUGUAGAAGGCCGAGACCACCUUCUAGCUGGGAAG | 11.7 | 33.1 | – | –
24 | AAAACGUGAGGAUAUGCACCCACCAAGGUUUUUCGGGUACGACAUGAGGAUCACCCAUGUAGAAGGCACGCAAA | 27.6 | 21.2 | – | –
25 | GUCAGCUCGGGAGGAUAUACAACACUGCUUCGGCAGUGUAUUAAGAUCACAUGAGGAUCACCCAUGUAGAAGGCACGAGCUGAU | 7.79 | 51 | – | –
26 | GUUAAGGUAGGAUAUACGAUAAUAUAGGGUAGAUAUAUAACACAUGAGGAUCACCCAUGUAGAAGGACCAAGUG | 41.5 | 170 | – | –
27 | GGAGCUCAUCAAUACAUGAGGAUCACCCAUGUCGAAUGAUAUGAGGAUAUGCAUCGGAAAACGAUGUAGAAGGCAUAGAGCUCC | – | – | 15.3 | 6.63
28 | GCCAUCGCAUGAGGAUAUGCUCGGGUUUCCCGAGCAGAAGGCAUGUCGUAAGACAUGAGGAUCACCCAUGUAGUUAAGAUGGCA | – | – | 915 | 76.8
29 | AAAUAAAACGAUCGGCGAUCCAUACAUGAGGAUCACCCAUGUAGAAGGCACUCUACAAAGUAGAGUGAGGAUAUACGAGAUCGA | 7.13 | 95.5 | – | –
30 | AAUGUUGAUGUGAGGAUAUACAUAGUUUGACCGUAGUAGAAGGCACAUGAGGAUCACCCAUGUAGAUGUUUGGU | 12 | 24.2 | – | –
31 | AAUUAGGUCACAGGAUAUACAACAACCAAUGCUGUAGAAGGGUGACACAUUCUUUGCUGACAUGAGGAUCACCCAUGUAACCAC | – | – | 69.3 | 11.2
32 | AGUAAGAUGCAGAAGGUGUCAGCUAGUGCUACGACAUGAGGAUCACCCAUGUACUAGGUAGAGUACAAGGAUAUGCAUCUUACA | – | – | 23 | 6.15
33 | GCAAACACAUGAGGAUCACCCAUGUGGAAAGAGCAAUUAGGCUAGGAUAUUCAUGUCGUUUGCAAGAAGAAGGAGCCAUAGUGG | – | – | 560 | 157
34 | GCCGUCAACGUAGGAUAUCUUCAGCCACAGCACAUUGCUGUACAUGAGGAUCACCCAUGUCCUGGAGAGAAGGACGGACGGCAG | – | – | 108 | 19.6
35 | UUGCAGUCAUCAGGAUAUAGUAUUACGGCCAUUUAUAUUUUCAUACAUGAGGAUCACCCAUGUCGCUAGAAGGGAUUAUCGAUU | 47.7 | 43 | – | –
36 | AAUACUUAGUAAGGAUAUACUAGCGAUUAGCUUGUAGAAGGUACAGUCUUAUGUAUAACAUGUUAACAUGAGGAUCACCCAUGU | – | – | 67.2 | 35.1
37 | CAGCUACCCAGUAUGGGUUUAUGUGCAGAAGGCCAGGUACAUGAGGAUCACCCAUGUAAAGAUAUGGAGGAUAUGUUAGUGAAU | – | – | 17.9 | 6.66
38 | AACAAACAUGAGGAUCACCCAUGUCAGGAUAUCCGAAAUAAAGAAACAAUAAUAAUAAGGAGAAGGGACUAAAU | 53.5 | 55.5 | – | –
39 | UACAUUACUUAGAAGGGAUAUAUAUAAUUUUAGUCAGGAUAUAGAUACAGUACAACAUGAGGACAUGAGGAUCACCCAUGUAUU | – | – | 29.8 | 20.8
40 | GGGUACGUUUCGUAGCAGUGUCAUCGAGAAGGCCCUGACAUGAGGAUCACCCAUGUUGUUACAUGGGAGGAUAUCGAUGAUUUU | – | – | 19.1 | 6.06
41 | GCGCAAACAUGAGGAUAUGUAUUAAAUAAUAAUACAGAAGGCAUGUCAAAUGACAUGAGGAUCACCCAUGUUGGCAAAAUGCGC | – | – | 80.6 | 15.9
